In ChEMBL document CHEMBL1138273, “Design, synthesis, and characterization of new iron chelators with anti-proliferative activity: structure-activity relationships of novel thiohydrazone analogues” (J Med Chem, 2007):

Columns and labels:
SK-N-MC [1] = assay: Antiproliferative activity against human SK-N-MC cells by MTT assay; type: functional, cell-based
How it was run: (§1)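 MTT colour formation, shown to be directly proportional to viable cell number counted by Trypan blue, was used to read growth of SK-N-MC neuroepithelioma or mortal MRC-5 fibroblast cells. IC50 values are given as mean ± SD of 3 experiments.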

SK-N-MC [2] = assay: Effect on iron efflux in human SK-N-MC cells assessed as cellular iron release; type: functional; design: concentration or dose not given beside the values
How it was run: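 SK-N-MC cells were prelabeled with 59Fe-transferrin (0.75 µM) for 3 h at 37 °C, washed four times with ice-cold PBS, then incubated with chelator (50 µM). Overlying medium was separated from cells, and released versus retained 59Fe was gamma-counted in supernatant and cell pellet. Mean ± SD of 3 experiments, 3 determinations each.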

MRC5 = assay: Antiproliferative activity against human MRC5 cells by MTT assay; type: cell-based; how it was run: as §1
SK-N-MC [3] = assay: Inhibition of cellular iron uptake from 59Fe]transferrin in human SK-N-MC cells at 50 uM relative to control; type: functional; conditions: values are per cent of control
How it was run: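 Cells were co-incubated for 3 h at 37 °C with 59Fe-transferrin (0.75 µM) plus chelator (50 µM), then washed four times in ice-cold PBS. Pronase (1 mg/mL, 30 min, 4 °C) stripped membrane-bound 59Fe, and the Pronase-insensitive fraction was counted as internalized. Values are % of control, mean ± SD of 3 experiments with 3 determinations each.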

Structure (SMILES) | IC50 (SK-N-MC [1]) | Activity (SK-N-MC [2]) | IC50 (MRC5) | response, % of control at 50 µM (SK-N-MC [3])
O=C(N/N=C/c1c(O)ccc2ccccc12)c1ccncc1 | 0.59 µM | 44% |  | 
O=C(N/N=C/c1c(O)ccc2ccccc12)c1ccccc1 | 0.99 µM |  |  | 
NC(=S)N/N=C/c1ncccc1N [TRIAPINE] | 0.54 µM |  |  | 
S=C(NN=C(c1ccccn1)c1ccccn1)c1ccccc1 | 0.012 µM | 37% | 0.75 µM | 20%
Oc1ccc2ccccc2c1/C=N/NC(=S)c1ccccc1 | 2.53 µM | 37% | 3.89 µM | 20%
O=C(NN=C(c1ccccn1)c1ccccn1)c1ccccc1 | 1.24 µM |  |  | 
Cc1ncc(CO)c(/C=N/NC(=S)c2ccccc2)c1O [PYRIDOXAL THIOBENZOYL HYDRAZONE] | 58.2 µM |  | > 80 µM | 
O=C(N/N=C/c1ccccc1O)c1ccccc1 [SALICYLALDEHYDE BENZOYL HYDRAZONE] | 3.23 µM |  |  | 
CC(=O)N(O)CCCCCNC(=O)CCC(=O)N(O)CCCCCNC(=O)CCC(=O)N(O)CCCCCN [DEFEROXAMINE] | 14.2 µM | 17% |  | 
O=C(N/N=C(/c1ccccc1)c1ccccn1)c1ccccc1 | 1.47 µM |  |  | 
Cc1ncc(CO)c(/C=N/NC(=O)c2ccccc2)c1O [PYRIDOXAL BENZOYL HYDRAZONE] | 31.8 µM |  |  | 
Oc1ccccc1/C=N/NC(=S)c1ccccc1 [SALICYLALDEHYDE THIOBENZOYL HYDRAZONE] | 24.5 µM | 37% | 57 µM | 20%
CN(C)C(=S)NN=C(c1ccccn1)c1ccccn1 | 0.002 µM | 44% |  | 
Cc1ncc(CO)c(/C=N/NC(=O)c2ccncc2)c1O [PYRIDOXAL ISONICOTINOYL HYDRAZONE] |  | 44% |  | 
S=C(N/N=C(/c1ccccc1)c1ccccn1)c1ccccc1 | 0.011 µM |  | 0.53 µM | 
